Measured values reported in publication PMC4567957 (Bioorganic & medicinal chemistry letters, 2015).
“Also recorded” adds a separate entry of the source. Each block holds one compound with its values, some of them ahead of it. Starred links: 1 amine or outer side, 2 acyl side, 3 side chain; linkers in the order of their positions; H or OH if unused. Positions of bridges follow the written chain, without caps; N, C: chain ends. Non-standard residues stand in square brackets, D forms with d. Residues, ends and D or L forms follow the SMILES beside them. *: point of attachment. CH2CONHCH2CH2NHCOCH2 = O=C(C[*:1])NCCNC(=O)C[*:2]; Propanoyl(3,3-Ph2) = O=C(CC(c1ccccc1)c1ccccc1)*; Pyridine(2,6-diCH2) = c1cc(C[*:1])nc(C[*:2])c1; X2 = O=C(CC(c1ccccc1)(c1ccccc1)c1ccccc1)*; Dip = N[C@H](C(=O)O)C(c1ccccc1)c1ccccc1; X1 = CCCCCCCCCCCCCCCC(=O)NCCOCCOCCN*; mXylylene = c1cc(C[*:1])cc(C[*:2])c1; oXylylene = c1ccc(C[*:2])c(C[*:1])c1; NH(CH2CH2O)2CH2CH2NH2 = NCCOCCOCCN*; pXylylene = c1cc(C[*:2])ccc1C[*:1]; Mpa = O=C(O)CCS

Tests used:
human ferroportin-GFP = target: T1, human ferroportin-GFP (Homo sapiens, UniProt Q9NP59); assay: In vitro ferroportin; type: cell-based; settings: for times less active than mHS5: versus mHS5; for bioactivity in Fpn degradation assay (in words): result in words, see Table 1
T1 sequence (Q9NP59 1-571): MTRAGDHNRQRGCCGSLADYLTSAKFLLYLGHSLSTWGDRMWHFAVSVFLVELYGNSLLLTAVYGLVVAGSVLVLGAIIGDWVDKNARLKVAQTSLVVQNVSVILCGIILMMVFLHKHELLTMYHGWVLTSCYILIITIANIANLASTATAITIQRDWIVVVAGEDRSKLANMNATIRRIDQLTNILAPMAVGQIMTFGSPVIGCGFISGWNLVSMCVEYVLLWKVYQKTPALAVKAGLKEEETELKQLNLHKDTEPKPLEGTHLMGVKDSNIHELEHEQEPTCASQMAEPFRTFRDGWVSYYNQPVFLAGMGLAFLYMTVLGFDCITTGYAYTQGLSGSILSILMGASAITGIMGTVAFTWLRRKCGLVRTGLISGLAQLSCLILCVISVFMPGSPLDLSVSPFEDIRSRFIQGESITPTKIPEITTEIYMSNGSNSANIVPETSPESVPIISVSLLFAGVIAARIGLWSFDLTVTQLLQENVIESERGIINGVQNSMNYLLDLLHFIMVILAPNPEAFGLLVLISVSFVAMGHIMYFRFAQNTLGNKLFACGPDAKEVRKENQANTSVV

[1] = Plasma stability in freshly prepared mouse plasma; type: in vitro ADME; settings: 25 μM, 37 °C
Method in brief: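 Test compound, from a 10 mM DMSO stock, spiked into freshly prepared mouse plasma (final 25 μM) and incubated at 37 °C. Aliquots taken at set time points were quenched in DMSO/acetonitrile (1:1) with 0.1% TFA and centrifuged (13000 rpm, 10 min). Supernatants were analysed by triple-quadrupole LC/MS against a peptide internal standard to follow remaining intact peptide over time.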

C57BL/6 mice = type: in vivo, mouse; settings: subcutaneous, 50–200 nmoles, 24h post-injection

times more active than mHS22 (human ferroportin-GFP; versus AcNH-containing mHS22): approximately 2 times
SMILES: N=C(N)NCCC[C@@H]1NC(=O)[C@H](CS)NC(=O)[C@H](CCCNC(=N)N)NC(=O)[C@@H]2CCCN2C(=O)[C@H](C(c2ccccc2)c2ccccc2)NC(=O)CCSCc2cccc(c2)CSC[C@@H](C(=O)NCCOCCOCCN)NC(=O)[C@H](Cc2ccccc2)NC1=O [mHS23] ([Mpa][Dip]PRCRFC-{NH(CH2CH2O)2CH2CH2NH2}; linker 1-8 via mXylylene (inferred))

bioactivity in Fpn degradation assay (in words) (human ferroportin-GFP): inactive
SMILES: CC(=O)N[C@H]1CSCc2cccc(n2)CSC[C@@H](C(N)=O)NC(=O)[C@H](Cc2ccccc2)NC(=O)[C@H](CCCNC(=N)N)NC(=O)[C@H](CS)NC(=O)[C@H](CCCNC(=N)N)NC(=O)[C@@H]2CCCN2C(=O)[C@H](Cc2ccccc2)NC1=O [mHS7] (Ac-CFPRCRFC-NH2; linker 1-8 via Pyridine(2,6-diCH2); N-terminus and C-terminus assumed)

times less active than mHS5 (human ferroportin-GFP): approximately 2 times
SMILES: CC(=O)N[C@H]1CSCc2ccccc2CSC[C@@H](C(N)=O)NC(=O)[C@H](Cc2ccccc2)NC(=O)[C@H](CCCNC(=N)N)NC(=O)[C@H](CS)NC(=O)[C@H](CCCNC(=N)N)NC(=O)[C@@H]2CCCN2C(=O)[C@H](Cc2ccccc2)NC1=O [mHS6] (Ac-CFPRCRFC-NH2; linker 1-8 via oXylylene; N-terminus and C-terminus assumed)

increase in potency (4Phe→Dpa) (human ferroportin-GFP; mHS5 versus mHS15): 5 ×
SMILES: CC(=O)N[C@H]1CSCc2cccc(c2)CSC[C@@H](C(N)=O)NC(=O)[C@H](Cc2ccccc2)NC(=O)[C@H](CCCNC(=N)N)NC(=O)[C@H](CS)NC(=O)[C@H](CCCNC(=N)N)NC(=O)[C@@H]2CCCN2C(=O)[C@H](C(c2ccccc2)c2ccccc2)NC1=O [mHS15] (Ac-C[Dip]PRCRFC-NH2; linker 1-8 via mXylylene; N-terminus and C-terminus assumed)

Further lines, the compound ahead of its results:

SMILES: CC(=O)N[C@@H](CS)C(=O)N[C@@H](Cc1ccccc1)C(=O)N1CCC[C@H]1C(=O)N[C@@H](CCCNC(=N)N)C(=O)N[C@@H](CS)C(=O)N[C@@H](CCCNC(=N)N)C(=O)N[C@@H](Cc1ccccc1)C(=O)N[C@@H](CS)C(N)=O [mHS1] (Ac-CFPRCRFC-NH2; N-terminus and C-terminus assumed)
EC50 (human ferroportin-GFP): > 600 nM | time within which degraded in plasma [1]: ≤ 6 h

SMILES: CCCCCCCCCCCCCCCC(=O)NCCOCCOCCNC(=O)[C@@H]1CSCc2cccc(c2)CSC[C@H](NC(=O)CC(c2ccccc2)c2ccccc2)C(=O)N[C@@H](CCCNC(=N)N)C(=O)N[C@@H](CS)C(=O)N[C@@H](CCCNC(=N)N)C(=O)N[C@@H](Cc2ccccc2)C(=O)N1 [mHS26] ({Propanoyl(3,3-Ph2)}-CRCRFC-X1; linker 1-6 via mXylylene; N-terminus and C-terminus assumed)
fold less potent than parental minihepcidin PR73 (human ferroportin-GFP; ratio of EC50 versus PR73): 12.5 × | in vivo activity (decrease in serum iron) (C57BL/6 mice): no desired biological effect; also recorded: no in vivo potency | plasma stability compared with PR73 [1]: slightly more resistant to plasma driven degradation

SMILES: CC(=O)N[C@H]1CSCc2ccc(cc2)CSC[C@@H](C(N)=O)NC(=O)[C@H](Cc2ccccc2)NC(=O)[C@H](CCCNC(=N)N)NC(=O)[C@H](CS)NC(=O)[C@H](CCCNC(=N)N)NC(=O)[C@@H]2CCCN2C(=O)[C@H](Cc2ccccc2)NC1=O [mHS4] (Ac-CFPRCRFC-NH2; linker 1-8 via pXylylene (inferred))
times less active than mHS5 (human ferroportin-GFP): approximately 2 times

SMILES: N=C(N)NCCC[C@@H]1NC(=O)[C@@H](NC(=O)CC(c2ccccc2)(c2ccccc2)c2ccccc2)CSCc2cccc(c2)CSC[C@@H](C(N)=O)NC(=O)[C@H](Cc2ccccc2)NC(=O)[C@H](CCCNC(=N)N)NC(=O)[C@H](CS)NC1=O [mHS19] (X2-CRCRFC-NH2; linker 1-6 via mXylylene; C-terminus assumed)
EC50 (human ferroportin-GFP): ~100 nM | fold less potent than mHS15 (human ferroportin-GFP; versus mHS15): approximately 2 ×

SMILES: CC(=O)N[C@H]1CSCC(=O)NCCNC(=O)CSC[C@@H](C(N)=O)NC(=O)[C@H](Cc2ccccc2)NC(=O)[C@H](CCCNC(=N)N)NC(=O)[C@H](CS)NC(=O)[C@H](CCCNC(=N)N)NC(=O)[C@@H]2CCCN2C(=O)[C@H](Cc2ccccc2)NC1=O [mHS2] (Ac-CFPRCRFC-NH2; linker 1-8 via CH2CONHCH2CH2NHCOCH2; N-terminus and C-terminus assumed)
bioactivity in Fpn degradation assay (in words) (human ferroportin-GFP): inactive

SMILES: CCCCCCCCCCCCCCCCNC(=O)CN(CC(N)=O)C(=O)CCCCCNC(=O)[C@@H]1CSCc2cccc(c2)CSC[C@H](NC(C)=O)C(=O)N[C@@H](C(c2ccccc2)c2ccccc2)C(=O)N2CCC[C@H]2C(=O)N[C@@H](CCCNC(=N)N)C(=O)N[C@@H](CS)C(=O)N[C@@H](CCCNC(=N)N)C(=O)N[C@@H](Cc2ccccc2)C(=O)N1 [mHS17]
in vivo activity (decrease in serum iron) (C57BL/6 mice): no desired biological effect; also recorded: no in vivo potency
